The values that follow come from BindingDB's records for doi:10.1021/jm049389h (Johns Hopkins University, 2005).

The target of this test is Fatty acid synthase (Homo sapiens, UniProt P49327). The test is described as follows: Inhibitory concentration against purified human fatty acid synthase activity in ZR-75-1 breast cancer cells. Summed up: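 FAS purified from ZR-75-1 human breast cancer cells (2 µg per well). Overall reaction read at 37 °C as malonyl-CoA-dependent NADPH oxidation at 340 nm, every 10 s for 5 min. Average of duplicate runs; neg means IC50 > 50 µg/mL.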
Chain of Fatty acid synthase (P49327 whole entry): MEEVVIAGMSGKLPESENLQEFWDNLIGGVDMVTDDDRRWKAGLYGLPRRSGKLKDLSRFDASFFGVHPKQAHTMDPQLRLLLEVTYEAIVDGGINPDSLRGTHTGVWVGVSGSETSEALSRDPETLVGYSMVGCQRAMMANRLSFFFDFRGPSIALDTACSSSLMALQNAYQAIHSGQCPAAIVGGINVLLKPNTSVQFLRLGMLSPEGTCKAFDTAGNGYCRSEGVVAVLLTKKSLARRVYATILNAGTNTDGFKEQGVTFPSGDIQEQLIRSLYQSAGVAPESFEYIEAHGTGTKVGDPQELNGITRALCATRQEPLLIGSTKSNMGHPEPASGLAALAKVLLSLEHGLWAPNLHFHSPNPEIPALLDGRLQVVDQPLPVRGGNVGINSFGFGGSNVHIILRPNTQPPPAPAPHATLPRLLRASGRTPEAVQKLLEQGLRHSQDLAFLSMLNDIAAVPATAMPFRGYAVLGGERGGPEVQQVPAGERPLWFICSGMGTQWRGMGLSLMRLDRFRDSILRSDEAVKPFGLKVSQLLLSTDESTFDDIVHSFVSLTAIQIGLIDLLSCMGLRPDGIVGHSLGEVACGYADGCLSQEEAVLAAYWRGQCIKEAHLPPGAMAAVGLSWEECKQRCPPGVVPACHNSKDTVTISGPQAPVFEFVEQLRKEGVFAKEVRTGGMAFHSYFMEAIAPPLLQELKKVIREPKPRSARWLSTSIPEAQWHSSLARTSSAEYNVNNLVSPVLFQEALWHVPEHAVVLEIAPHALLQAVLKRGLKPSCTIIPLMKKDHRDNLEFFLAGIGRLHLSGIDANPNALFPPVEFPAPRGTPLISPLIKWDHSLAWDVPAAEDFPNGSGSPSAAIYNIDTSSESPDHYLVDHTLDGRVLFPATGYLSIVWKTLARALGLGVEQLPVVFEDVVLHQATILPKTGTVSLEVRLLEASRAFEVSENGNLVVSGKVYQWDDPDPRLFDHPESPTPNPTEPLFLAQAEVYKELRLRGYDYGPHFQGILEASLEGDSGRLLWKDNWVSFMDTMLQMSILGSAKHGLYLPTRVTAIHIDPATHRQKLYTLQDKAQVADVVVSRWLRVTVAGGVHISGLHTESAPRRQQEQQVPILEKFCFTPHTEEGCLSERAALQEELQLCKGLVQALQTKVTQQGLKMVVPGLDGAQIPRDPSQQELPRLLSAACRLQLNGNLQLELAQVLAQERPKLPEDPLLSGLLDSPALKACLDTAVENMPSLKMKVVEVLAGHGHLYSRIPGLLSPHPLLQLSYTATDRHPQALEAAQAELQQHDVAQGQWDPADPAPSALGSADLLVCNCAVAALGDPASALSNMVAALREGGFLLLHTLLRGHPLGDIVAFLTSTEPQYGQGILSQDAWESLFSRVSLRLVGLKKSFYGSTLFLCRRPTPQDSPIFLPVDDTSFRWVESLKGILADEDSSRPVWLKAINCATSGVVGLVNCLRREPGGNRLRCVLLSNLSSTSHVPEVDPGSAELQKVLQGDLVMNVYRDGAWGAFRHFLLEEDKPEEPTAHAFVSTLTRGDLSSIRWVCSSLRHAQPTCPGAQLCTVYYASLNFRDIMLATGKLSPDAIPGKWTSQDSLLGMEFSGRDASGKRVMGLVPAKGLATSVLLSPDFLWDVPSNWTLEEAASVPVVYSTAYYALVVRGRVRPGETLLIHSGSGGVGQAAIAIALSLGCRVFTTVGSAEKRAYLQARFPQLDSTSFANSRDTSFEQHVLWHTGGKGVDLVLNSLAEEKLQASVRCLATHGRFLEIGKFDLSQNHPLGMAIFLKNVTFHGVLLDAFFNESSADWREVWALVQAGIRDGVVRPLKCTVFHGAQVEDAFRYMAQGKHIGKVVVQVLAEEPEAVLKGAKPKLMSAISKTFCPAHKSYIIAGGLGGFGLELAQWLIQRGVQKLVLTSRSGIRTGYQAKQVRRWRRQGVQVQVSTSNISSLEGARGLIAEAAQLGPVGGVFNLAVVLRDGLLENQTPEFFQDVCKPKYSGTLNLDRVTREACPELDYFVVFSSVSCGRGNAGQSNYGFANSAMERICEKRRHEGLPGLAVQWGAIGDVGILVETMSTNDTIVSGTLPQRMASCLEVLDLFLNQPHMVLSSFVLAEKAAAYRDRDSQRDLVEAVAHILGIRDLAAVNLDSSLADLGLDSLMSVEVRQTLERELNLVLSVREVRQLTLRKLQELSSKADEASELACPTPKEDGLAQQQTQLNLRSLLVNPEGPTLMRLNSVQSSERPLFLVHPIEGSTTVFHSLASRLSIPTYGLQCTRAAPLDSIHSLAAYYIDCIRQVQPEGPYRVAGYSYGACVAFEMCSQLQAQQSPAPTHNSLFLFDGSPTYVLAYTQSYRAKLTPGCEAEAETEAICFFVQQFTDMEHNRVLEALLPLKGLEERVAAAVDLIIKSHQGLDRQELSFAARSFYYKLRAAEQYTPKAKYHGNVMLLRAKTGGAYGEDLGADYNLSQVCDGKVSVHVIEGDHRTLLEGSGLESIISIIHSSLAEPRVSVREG

Broadly, the IC50 is the midpoint of a concentration-inhibition curve. Turning to `C=C/C(C)=C/[C@@]1(C)SC(=O)C(C)C1=O` (stereo partly drawn) [(R)-(+)-Thiolactomycin], the IC50 was 99.8 µM.
